An excerpt weighted towards active compounds, which were near 0.59% of everything screened.
zfTRPN1 agonist: zebrafish TRPN1 channel agonists, primary screen, cell-based, HEK293, calcium fluorescence; transient receptor potential cation channel N1 (TRPN1/NompC), Danio rerio; HEK293 zebrafish TRPN1-YFP, Fluo-8 calcium fluorescence; 100% = response to 87 µM carbachol; activation, % at 3 µM; 0.18% of 220,000 active;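 active = activation above its plate's cutoff, the mean activation of test wells on that plate plus 3 SD, cut at about 19% in these data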;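 also: 0% = DMSO alone and 100% = 87 µM carbachol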
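Material: zebrafish TRPN1-YFP in HEK293 cells. Doses: one dose of 3 µM, 0.3% DMSO. Incubation: dye 1 h 37 °C plus 30 min RT. Measured by: intracellular calcium fluorescence with Fluo-8.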
OXTR potentiate: human OXTR potentiators, primary screen, fluorescence, CHO-OTR cells, Fluo-8 calcium | Oxytocin receptor (Homo sapiens), P30559 | Fluo-8 calcium fluorescence, potentiator mode; 0% = oxytocin EC15, 100% = EC100 | activation, % at 3 µM | 0.061% of 320,000 active | AID 2445, 2010;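 active = activation above that plate's cutoff, the mean activation of tested compounds plus 3 SD, cut at about 6.6% in these data, passing the limit was not always enough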;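 also: 100% uses oxytocin at 75 nM as the full agonist control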
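Replication – single well per compound, singlicate · Assay system – CHO cell line stably expressing human OTR · Timing – 6 min pre-incubation, 100 s read · Measure – normalized max/min fluorescence ratio, % activation · Doses – 3.0 µM, one dose · Detection – Fluo-8 calcium dye fluorescence · Probe or stimulus – oxytocin near EC15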
OXTR ag: human OXTR agonists, primary screen, fluorescence, CHO-OTR cells, Fluo-8 calcium | Oxytocin receptor (Homo sapiens), P30559 | Fluo-8 calcium fluorescence; normalized: DMSO 0%, oxytocin 100% | activation, % at 3 µM | 0.32% of 320,000 active | AID 2435, 2010;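 active = activation above the mean of all tested compounds plus 3 SD, cutoff set per screening run, cut at about 20% in these data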;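 also: peak over basal fluorescence ratio from a 100 s FLIPR kinetic read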
TRPML3 ag: human TRPML3 channel agonists, primary screen, cell-based, HEK293 TRPML3-YFP, Fluo-8 calcium fluorescence, 3 µM | 100% = the carbachol control signal | 0.29% of 220,000 active | Mucolipin-3 (Homo sapiens), Q8TDD5 | activation, % at 3 µM;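 active = activation above its plate's cutoff, the mean activation of the plate's test wells plus 3 SD, cut at about 12% in these data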;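 also: 0% = DMSO only wells and 100% = carbachol wells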
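Material: HEK293 cells stably carrying human TRPML3-YFP; compound dosing: single dose, 3 µM final nominal compound, 0.3% DMSO final; incubation: 1-h 37 °C dye load, 5-s basal, 120-s post-compound reads; technique: Fluo-8 intracellular calcium fluorescence, excitation 470-495 nm, emission 515-575 nm; read-out basis: percent activation from peak-to-basal fluorescence ratio, scaled between DMSO and carbachol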
V1aR counter: agonists of human V1a receptor, primary screen, counter-screen for OXTR agonist project, fluorescence, CHO-V1R cells; Vasopressin V1a receptor (Homo sapiens), P37288; AID 2797, 2010; activation, % at 3 µM; 0.25% of 320,000 active; Fluo-8 calcium fluorescence, agonist mode; 0% DMSO, 100% 3 nM vasopressin;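 active = activation above the mean activation of all tested compounds plus 3 SD, per screening run, cut at about 20% in these data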;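 also: signal is peak over basal fluorescence ratio across a 100 second FLIPR read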
Target sequence (P37288 whole entry, looked up): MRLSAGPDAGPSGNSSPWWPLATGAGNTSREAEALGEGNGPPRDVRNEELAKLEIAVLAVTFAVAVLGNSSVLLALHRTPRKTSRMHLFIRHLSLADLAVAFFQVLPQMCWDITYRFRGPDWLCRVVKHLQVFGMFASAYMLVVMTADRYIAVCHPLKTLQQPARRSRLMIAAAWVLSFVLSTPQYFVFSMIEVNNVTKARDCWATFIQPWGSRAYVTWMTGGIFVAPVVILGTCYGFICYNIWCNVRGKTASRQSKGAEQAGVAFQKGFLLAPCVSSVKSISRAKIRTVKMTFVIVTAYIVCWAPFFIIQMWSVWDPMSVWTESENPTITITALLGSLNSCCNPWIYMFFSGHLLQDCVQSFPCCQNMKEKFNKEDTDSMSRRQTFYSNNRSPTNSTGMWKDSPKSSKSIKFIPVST
OXTR agonist cf: human OXTR agonists, confirmation, fluorescence, CHO-OTR cells, triplicate; shares compounds with OXTR ag; Fluo-8 calcium fluorescence, agonist; activation, % at 3 µM; 20% of 390 active;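 active = mean activation above about 20% derived from the earlier single-dose screen, limit read from the data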;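 also: peak over minimum fluorescence ratio per well during a 100 second FLIPR read; 0% = DMSO alone and 100% = oxytocin high control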
V1R ag counter 3x: V1a receptor agonists, calcium signal, counter-screen for OXTR agonist project, triplicate, fluorescence, CHO-V1R cells; shares compounds with OXTR ag; activation, % at 3 µM; Fluo-8 calcium fluorescence; 10% of 390 active;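 active = mean activation over triplicate exceeds the hit threshold set in the earlier primary screen, cut at about 20% in these data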;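 also: peak over basal fluorescence ratio within a 100 second read; 0% = DMSO alone and 100% = 3 nM vasopressin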
* marks the source's active call; other numbers are inactive results; · = not tested or not shown.

SMILES	zfTRPN1 agonist	OXTR potentiate	OXTR ag	TRPML3 ag	V1aR counter	OXTR agonist cf	V1R ag counter 3x
Nc1nc(N)c2cc(Sc3ccc4ccccc4c3)ccc2n1	2	-11	27*	3	13	1	1
CC(C)c1nc2c(c(=O)c3ccccc3n2C)c(=O)n1CCc1ccccc1	21*	-14	28*	9	18	15	13
O=C(COc1ccc(C(=O)c2ccccc2)cc1)Nc1cccnc1	·	-5	10	·	9	·	·
Cc1ccc(NS(=O)(=O)c2ccc(C(=O)OCC(=O)N3CCCCC3)cc2)cc1	·	-10	24*	·	19	19	14
O=C(NNC(=O)c1ccc[nH]1)c1cccc(C(F)(F)F)c1	·	-7	-1	·	-1	·	·
CC(C)(C)CC(C)(C)NCC(O)COc1c(F)cc(Br)cc1F (centres undefined)	-1	-19	23*	1	14	2	0
O=C(Cc1ccc(Cl)cc1)Nc1cc(S(=O)(=O)N2CCOCC2)ccc1N1CCCC1	-2	-15	-2	0	0	·	·
Cc1onc(-c2ccccc2)c1C(=O)Nc1ncc([N+](=O)[O-])s1	·	-14	21*	·	10	16	12
COc1ccc(CCNC(=O)C2CCCN(c3ncnc4c3nc3n4CCCCC3)C2)c(OC)c1 (centres undefined)	·	-20	-2	·	-1	·	·
CC(=O)c1ccc(NC(=O)CN2CCCCCC2)cc1	·	-7	21*	·	1	1	0
CCOC(=O)C(NC(=O)c1ccccc1)=C(C)C	0	-4	-1	1	0	·	·
CCCn1c(SCC(=O)c2cc(C)n(C3CC3)c2C)n[nH]c1=O	·	-4	2	·	1	·	·
COc1cccc(-c2nc(CS(=O)(=O)CC(=O)NC3CCCCCC3)c(C)o2)c1	·	-12	2	·	3	·	·
N#CC1=C(N)Oc2n[nH]c(-c3ccccc3)c2C12C(=O)Nc1ccccc12 (centres undefined)	1	-20	23*	0	1	0	0
CN1CCN(C(=S)c2ccc(OCC(=O)Nc3cccc(C(F)(F)F)c3)cc2)CC1	6	-32	20*	2	13	9	8
Clc1ccc2c(c1)C(N1CCNCC1)Cc1ccccc1S2 (centres undefined)	16	-18	29*	2	12	21*	7
O=[N+]([O-])c1cccc(/C=N/Nc2nc(NCc3ccccc3)nc(N3CCOCC3)n2)c1O	1	-31	24*	0	17	19	17
CCCCN(C)C(=O)C1CCCN(S(=O)(=O)c2ccc3c(c2)oc(=O)n3C)C1 (centres undefined)	·	-6	1	·	0	·	·
Cc1occc1C(=O)NNC(=O)c1ccc(S(=O)(=O)N(C)C)cc1	·	-2	1	·	0	·	·
Cc1c(O)ccc(/C(Cc2ccc3ccccc3n2)=N\O)c1O	1	-24	22*	2	17	13	7
CCCCOC(=O)c1ccc(NC(=O)c2c(N)n(C)c(=O)[nH]c2=O)cc1	·	-5	0	·	1	·	·
COc1cccc(NS(=O)(=O)c2ccc3c(c2)CCN3C(C)=O)c1	·	-22	20*	·	14	9	9
CC(Oc1ccc(F)cc1)C(=O)Nc1ccc(S(=O)(=O)NC2=NCCCCC2)cc1 (centres undefined)	·	-12	25*	·	15	28*	20
COc1ccc(S(=O)(=O)NN(C)C)cc1N(C)S(=O)(=O)c1ccc(Cl)cc1	1	-5	0	0	0	·	·
CC1=CC(C)(C)N(C(=O)CSc2nnc(C)s2)c2ccc(C)cc21	-1	-1	-2	-1	-1	·	·
SMILES	zfTRPN1 agonist	OXTR potentiate	OXTR ag	TRPML3 ag	V1aR counter	OXTR agonist cf	V1R ag counter 3x
Cc1cc(C)c2c(=O)n(CC(=O)Nc3cccc(Cl)c3C)sc2n1	21*	-10	42*	11	19	20*	21*
CNC(=O)c1[nH]cnc1C(=O)Nc1cccc(OC)c1	-1	-18	32*	1	1	-1	0
CC(=O)Nc1ccc(S(=O)(=O)Oc2ccc(N3C(=O)C4CCCCC4C3=O)cc2)cc1 (centres undefined)	13	-11	24*	7	17	14	14
CCOC(=O)N1CCN(C(=O)C(C)N(c2ccc(Oc3ccccc3)cc2)S(C)(=O)=O)CC1 (centres undefined)	1	-22	3	1	6	·	·
O=C(Nc1ccccc1)Nc1ccc(Cl)c([N+](=O)[O-])c1	15	-11	15	9	10	·	·
CC(=O)Nc1ccc(S(=O)(=O)N(C)CC(=O)N/N=C/c2cccs2)cc1	·	-8	0	·	0	·	·
O=C(Cc1cccc([N+](=O)[O-])c1)Nc1ccc(C(=O)N2CCCCC2)cc1	·	-5	3	·	2	·	·
CCSc1nsc(NC(=O)Nc2cccc(F)c2)n1	·	-26	20*	·	16	12	13
c1ccc2c(c1)Cc1ccccc1O2	·	0	2	·	1	·	·
Cc1ccc(NC(=O)CSCC(=O)NC2(C)CCS(=O)(=O)C2)cc1 (centres undefined)	·	3	1	·	1	·	·
COc1cccc2c1oc1c(SCc3nc4ccccc4[nH]3)nc(C)nc12	·	-2	1	·	1	·	·
O=C(CCc1cn(Cc2ccc(F)cc2)c2ccccc12)N1CCOCC1	·	-24	20*	·	5	-1	0
CSc1nc(-c2ccccc2)c(-c2ccccc2)[nH]1	-2	-20	23*	-1	18	-1	0
COc1cc(CNCC(O)c2ccccc2)ccc1OCc1ccc(Cl)nc1 (centres undefined)	2	-12	20*	1	9	10	3
C[C@H](CO)N1C[C@H](C)[C@@H](CN(C)CC2CCCCC2)Oc2c(NS(=O)(=O)c3ccc(F)cc3)cccc2C1=O	·	-4	2	·	1	·	·
CCn1c(=O)c(C(=O)Nc2ncccc2C)c(O)c2ccccc21	14	-6	32*	3	20	6	33*
COC(=O)c1sc(NC(=O)c2cc(-c3ccccc3)nc3ccccc23)c(C#N)c1C	3	-23	20*	0	11	17	13
Cc1ccc(C(=O)OCC(=O)NC(=O)c2ccccc2)o1	·	-6	0	·	1	·	·

Screens: PubChem, The Scripps Research Institute Molecular Screening Center
